Experiments:
di-Zn-NDM-1 [1] = target: T1, di-Zn-NDM-1 (Klebsiella pneumoniae, UniProt C7C422); assay: 1H-15N TROSY-HSQC and 19F NMR titration of di-Zn-NDM-1 with inhibitors; assay type: binding; conditions: di-Zn-NDM-1, 298 K
apo-NDM-1 [2] = target: T2, apo-NDM-1 (Klebsiella pneumoniae, UniProt C7C422); assay: 1H-15N TROSY-HSQC and 19F NMR titration of apo-NDM-1 with inhibitors; assay type: binding; conditions: apo-NDM-1, 298 K
di-Zn-NDM-1 [3] = target: T1, di-Zn-NDM-1; assay: 19F NMR titration, dissociation constant with di-Zn-NDM-1; assay type: binding
Summary of the method: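 NDM-1 (residues 36−270) carrying a C-terminal His6 tag, expressed in E. coli BL21 (DE3) and purified by Ni2+-affinity and size-exclusion chromatography. di-Zn protein, 0.1−0.3 mM, titrated with test compound at ratios chosen so the protein was mostly bound. 19F spectra recorded at each ratio. Kd derived from titration of the residue Y229 signal.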

apo-NDM-1 [4] = target: T2, apo-NDM-1; assay: Thermal stability by circular dichroism, apo-NDM-1; conditions: CD, ellipticity at 208 nm; apo-NDM-1 alone 46.1 °C
di-Zn-NDM-1 [5] = target: T1, di-Zn-NDM-1; assay: Thermal stability by circular dichroism, di-Zn-NDM-1

T2 sequence (C7C422 36-270): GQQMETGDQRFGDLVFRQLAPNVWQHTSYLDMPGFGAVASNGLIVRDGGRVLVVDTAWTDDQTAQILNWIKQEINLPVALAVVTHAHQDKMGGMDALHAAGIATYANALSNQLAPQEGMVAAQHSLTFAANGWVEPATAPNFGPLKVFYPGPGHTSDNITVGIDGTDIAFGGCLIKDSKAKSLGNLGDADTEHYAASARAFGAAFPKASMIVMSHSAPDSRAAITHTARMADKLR
T1 sequence (C7C422 36-270): as above

For `CC(S)C(=O)NCC(=O)O` (stereo not drawn) [tiopronin], the “changes of 1H-15N TROSY-HSQC / 19F spectra upon titration” value (di-Zn-NDM-1 [1]) was “large chemical shift changes”, the “changes of 1H-15N TROSY-HSQC / 19F spectra upon titration” value (apo-NDM-1 [2]) was “No changes” and the Kd (di-Zn-NDM-1 [3]) was 121 µM.
In the case of `CC(CS)C(=O)O` (stereo not drawn) [3-mercaptoisobutyric acid], the “changes of 1H-15N TROSY-HSQC / 19F spectra upon titration” value (di-Zn-NDM-1 [1]) is reported as “large chemical shift changes” and the “changes of 1H-15N TROSY-HSQC / 19F spectra upon titration” value (apo-NDM-1 [2]) is reported as “No changes”.
In the case of colloidal bismuth subcitrate [CBS], the “changes of 1H-15N TROSY-HSQC / 19F spectra upon titration” value (di-Zn-NDM-1 [1]) is reported as “no changes” and the “changes of 1H-15N TROSY-HSQC / 19F spectra upon titration” value (apo-NDM-1 [2]) is reported as “shifted significantly”.
With `c1ccc(CN(Cc2ccccn2)Cc2ccccn2)nc1` [TPA, tris-picolylamine] the “changes of 1H-15N TROSY-HSQC / 19F spectra upon titration” value (di-Zn-NDM-1 [1]) was “significant changes” and the “changes of 1H-15N TROSY-HSQC / 19F spectra upon titration” value (apo-NDM-1 [2]) was “only minute chemical shift changes”.
`O=C(O)c1cc[c]([Hg][Cl])cc1` [chloromercuribenzoic acid, 4-chloromercuribenzoic acid] was tested, and the “changes of 1H-15N TROSY-HSQC / 19F spectra upon titration” value (di-Zn-NDM-1 [1]) was “almost all of the cross-peaks in the 2D TROSY-HSQC spectra disappear” and the “changes of 1H-15N TROSY-HSQC / 19F spectra upon titration” value (apo-NDM-1 [2]) was “almost all of the cross-peaks in the 2D TROSY-HSQC spectra disappear”.
For `OCC(S)CS` (stereo not drawn) [2,3-dimercapto-1-propanol], the “changes of 1H-15N TROSY-HSQC / 19F spectra upon titration” value (di-Zn-NDM-1 [1]) was “large chemical shift changes”, the “changes of 1H-15N TROSY-HSQC / 19F spectra upon titration” value (apo-NDM-1 [2]) was “No changes” and the Kd (di-Zn-NDM-1 [3]) was 712 µM.
`N[C@@H](C(=O)N[C@@H]1C(=O)N2C(C(=O)O)=C(Cl)CS[C@H]12)c1ccccc1` [cefaclor] was tested, and the “changes of 1H-15N TROSY-HSQC / 19F spectra upon titration” value (di-Zn-NDM-1 [1]) was “almost all of the cross-peaks in the 2D TROSY-HSQC spectra disappear” and the “changes of 1H-15N TROSY-HSQC / 19F spectra upon titration” value (apo-NDM-1 [2]) was “almost all of the cross-peaks in the 2D TROSY-HSQC spectra disappear”.
For `c1cnc2c(c1)ccc1cccnc12` [phenanthroline], the “changes of 1H-15N TROSY-HSQC / 19F spectra upon titration” value (di-Zn-NDM-1 [1]) was “significant changes” and the “changes of 1H-15N TROSY-HSQC / 19F spectra upon titration” value (apo-NDM-1 [2]) was “only minute chemical shift changes”.
In the case of `O=c1c2ccccc2[se]n1-c1ccccc1` [ebselen], the “changes of 1H-15N TROSY-HSQC / 19F spectra upon titration” value (di-Zn-NDM-1 [1]) is reported as “almost all of the cross-peaks in the 2D TROSY-HSQC spectra disappear”, the “changes of 1H-15N TROSY-HSQC / 19F spectra upon titration” value (apo-NDM-1 [2]) is reported as “almost all of the cross-peaks in the 2D TROSY-HSQC spectra disappear” and the “Tm of ebselen-bound apo-NDM-1” value (apo-NDM-1 [4]) is reported as 46.1 °C. For the same compound, the “Tm of ebselen-bound di-Zn-NDM-1” value (di-Zn-NDM-1 [5]; CD, ellipticity at 208 nm, di-Zn-NDM-1 alone 53.9 °C) was 48.4 °C and the “Tm lower than that of di-Zn-NDM-1” value (di-Zn-NDM-1 [5]; ebselen-bound di-Zn-NDM-1 vs di-Zn-NDM-1) was “about 5.5 °C”.
For `O[C@@H](CS)[C@@H](O)CS` (racemic) [DTT, dithiothreitol], the “changes of 1H-15N TROSY-HSQC / 19F spectra upon titration” value (di-Zn-NDM-1 [1]) was “large chemical shift changes”, the “changes of 1H-15N TROSY-HSQC / 19F spectra upon titration” value (apo-NDM-1 [2]) was “No changes” and the Kd (di-Zn-NDM-1 [3]) was 30 µM.
`O=C(O)c1cccc(C(=O)O)n1` [dipicolinic acid] was tested, and the “changes of 1H-15N TROSY-HSQC / 19F spectra upon titration” value (di-Zn-NDM-1 [1]) was “significant changes” and the “changes of 1H-15N TROSY-HSQC / 19F spectra upon titration” value (apo-NDM-1 [2]) was “only minute chemical shift changes”.
For `O=C(O)CNC(=O)C(CS)Cc1ccccc1` (stereo not drawn) [thiorphan], the “changes of 1H-15N TROSY-HSQC / 19F spectra upon titration” value (di-Zn-NDM-1 [1]) was “large chemical shift changes” and the “changes of 1H-15N TROSY-HSQC / 19F spectra upon titration” value (apo-NDM-1 [2]) was “No changes”.
